From ChEMBL document CHEMBL1147379, “Antineoplastic agents, 256. Cell growth inhibitory isocarbostyrils from Hymenocallis” (1993)
≈ marks a conversion by molar mass, not a printed value.

How the values were obtained:
Format in all cases: functional
[1] = tested on: SF-295; test: Growth inhibition of human SF295 cells; settings: read-out: pTGI (converted)
Procedure, shortened: (§1)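 NCI 60-human-tumour-cell-line primary in vitro screen. Each compound was tested eight separate times across three concentration ranges with upper limits of 10⁻⁴, 10⁻⁵ and 10⁻⁶ M. Each range used five 10-fold dilutions. GI₅₀, TGI and LC₅₀ were calculated from the concentration-response curves for each cell line, and averaged mean-graph values were constructed from them.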

[2] = tested on: SF-539; test: Growth inhibition of human SF539 cells; procedure, shortened: as §1
[3] = tested on: SNB-19; test: Growth inhibition of human SNB19 cells; procedure, shortened: as §1
[4] = tested on: SNB-75; test: Growth inhibition of human SNB75 cells; procedure, shortened: as §1
[5] = tested on: SNB-78; test: Growth inhibition of human SNB78 cells
Procedure, shortened: (§2)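 NCI 60-human-tumour-line in vitro primary screen. Each compound tested eight separate times over three concentration ranges (upper limits 10⁻⁴, 10⁻⁵ and 10⁻⁶ M), each range as five 10-fold dilutions. GI₅₀ (also TGI and LC₅₀) derived from the concentration-response curves, reported as averaged values per cell line (negative log₁₀).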

[6] = tested on: U-251; test: Growth inhibition of human U251 cells; procedure, shortened: as §2
[7] = tested on: XF498; test: Growth inhibition of human XF498 cells; procedure, shortened: as §2
[8] = tested on: LOX IMVI; test: Growth inhibition of human LOXIMVI cells; procedure, shortened: as §1
[9] = tested on: Malme-3M; test: Growth inhibition of human MALME-3M cells; procedure, shortened: as §1
[10] = tested on: M14; test: Growth inhibition of human M14 cells; procedure, shortened: as §1
[11] = tested on: M19-MEL; test: Growth inhibition of human M19-MEL cells; procedure, shortened: as §1
[12] = tested on: SK-MEL-2; test: Growth inhibition of human SK-MEL-2 cells; procedure, shortened: as §1
[13] = tested on: SK-MEL-28; test: Growth inhibition of human SK-MEL-28 cells; procedure, shortened: as §1
[14] = tested on: SK-MEL-5; test: Growth inhibition of human SK-MEL-5 cells; procedure, shortened: as §1
[15] = tested on: UACC-257; test: Growth inhibition of human UACC257 cells; procedure, shortened: as §2
[16] = tested on: UACC-62; test: Growth inhibition of human UACC62 cells; procedure, shortened: as §2
[17] = tested on: IGROV-1; test: Growth inhibition of human IGROV1 cells; procedure, shortened: as §1
[18] = tested on: OVCAR-3; test: Growth inhibition of human OVCAR-3 cells; procedure, shortened: as §1
[19] = tested on: OVCAR-4; test: Growth inhibition of human OVCAR4 cells; procedure, shortened: as §1
[20] = tested on: OVCAR-5; test: Growth inhibition of human OVCAR5 cells; procedure, shortened: as §1
[21] = tested on: OVCAR-8; test: Growth inhibition of human OVCAR8 cells; procedure, shortened: as §1
[22] = tested on: SK-OV-3; test: Growth inhibition of human SKOV3 cells; procedure, shortened: as §1
[23] = Growth inhibition of human 786-O cells; procedure, shortened: as §1
[24] = tested on: A498; test: Growth inhibition of human A498 cells; procedure, shortened: as §1
[25] = tested on: ACHN; test: Growth inhibition of human ACHN cells; procedure, shortened: as §1
[26] = tested on: CAKI-1; test: Growth inhibition of human Caki1 cells; procedure, shortened: as §1
[27] = tested on: RXF 393; test: Growth inhibition of human RXF393 cells; procedure, shortened: as §1
[28] = tested on: SN12C; test: Growth inhibition of human SN12C cells; procedure, shortened: as §1
[29] = tested on: TK-10; test: Growth inhibition of human TK10 cells; procedure, shortened: as §2
[30] = tested on: UO-31; test: Growth inhibition of human UO31 cells; procedure, shortened: as §2
[31] = tested on: P388; test: Growth inhibition of mouse P388 cells; settings: read-out: ED50 (the source's name)
[32] = read-out: pLC50 (the source's name) (converted)

Structure (SMILES): O=C1N[C@H]2[C@H](O)[C@H](O)[C@@H](O)C[C@@H]2c2cc3c(cc21)OCO3
- TGI [1]: 912 nM
- GI50 [2]: 60.3 nM
- CC50 [2, 32]: 1410 nM
- TGI ([2]; read-out: pTGI (converted)): 282 nM
- GI50 [3]: 41.7 nM
- CC50 [3, 32]: 93300 nM
- TGI ([3]; read-out: pTGI (converted)): 1000 nM
- GI50 [4]: 60.3 nM
- CC50 [4, 32]: 24000 nM
- TGI ([4]; read-out: pTGI (converted)): 437 nM
- GI50 [5]: 87.1 nM
- CC50 [5, 32]: 83200 nM
- TGI ([5]; read-out: pTGI (converted)): 912 nM
- GI50 [6]: 47.9 nM
- CC50 [6, 32]: 37200 nM
- TGI ([6]; read-out: pTGI (converted)): 1290 nM
- GI50 [7]: 81.3 nM
- CC50 [7, 32]: 20900 nM
- TGI ([7]; read-out: pTGI (converted)): 724 nM
- GI50 [8]: 33.1 nM
- CC50 [8, 32]: 708 nM
- TGI ([8]; read-out: pTGI (converted)): 158 nM
- GI50 [9]: 75.9 nM
- CC50 [9, 32]: 8510 nM
- TGI ([9]; read-out: pTGI (converted)): 417 nM
- GI50 [10]: 64.6 nM
- CC50 [10, 32]: 1700 nM
- TGI ([10]; read-out: pTGI (converted)): 347 nM
- GI50 [11]: 39.8 nM
- CC50 [11, 32]: 5250 nM
- TGI ([11]; read-out: pTGI (converted)): 513 nM
- GI50 [12]: 38 nM
- CC50 [12, 32]: 5500 nM
- TGI ([12]; read-out: pTGI (converted)): 331 nM
- GI50 [13]: 81.3 nM
- CC50 [13, 32]: 44700 nM
- TGI ([13]; read-out: pTGI (converted)): 646 nM
- GI50 [14]: 45.7 nM
- CC50 [14, 32]: 1200 nM
- TGI ([14]; read-out: pTGI (converted)): 209 nM
- GI50 [15]: 141 nM
- CC50 [15, 32]: 45700 nM
- TGI ([15]; read-out: pTGI (converted)): 1820 nM
- GI50 [16]: 100 nM
- CC50 [16, 32]: 11000 nM
- TGI ([16]; read-out: pTGI (converted)): 562 nM
- GI50 [17]: 141 nM
- CC50 [17, 32]: 67600 nM
- TGI ([17]; read-out: pTGI (converted)): 1100 nM
- GI50 [18]: 83.2 nM
- CC50 [18, 32]: 45700 nM
- TGI ([18]; read-out: pTGI (converted)): 501 nM
- GI50 [19]: 36.3 nM
- CC50 [19, 32]: 17000 nM
- TGI ([19]; read-out: pTGI (converted)): 427 nM
- GI50 [20]: 324 nM
- CC50 [20, 32]: > 100000 nM
- TGI ([20]; read-out: pTGI (converted)): 2400 nM
- GI50 [21]: 70.8 nM
- CC50 [21, 32]: 72400 nM
- TGI ([21]; read-out: pTGI (converted)): 2290 nM
- GI50 [22]: 91.2 nM
- CC50 [22, 32]: > 100000 nM
- TGI ([22]; read-out: pTGI (converted)): 1100 nM
- GI50 ([23]; 786-0): 110 nM
- CC50 ([23]; 786-0, read-out: pLC50 (the source's name) (converted)): 57500 nM
- TGI ([23]; 786-0, read-out: pTGI (converted)): 2090 nM
- GI50 [24]: 229 nM
- CC50 [24, 32]: 9330 nM
- TGI ([24]; read-out: pTGI (converted)): 1100 nM
- GI50 [25]: 81.3 nM
- CC50 [25, 32]: 11000 nM
- TGI ([25]; read-out: pTGI (converted)): 794 nM
- GI50 [26]: 191 nM
- CC50 [26, 32]: > 100000 nM
- TGI ([26]; read-out: pTGI (converted)): 1410 nM
- GI50 [27]: 72.4 nM
- CC50 [27, 32]: 2510 nM
- TGI ([27]; read-out: pTGI (converted)): 417 nM
- GI50 [28]: 141 nM
- CC50 [28, 32]: 18200 nM
- TGI ([28]; read-out: pTGI (converted)): 1820 nM
- GI50 [29]: 251 nM
- CC50 [29, 32]: > 100000 nM
- TGI ([29]; read-out: pTGI (converted)): 1910 nM
- GI50 [30]: 100 nM
- CC50 [30, 32]: 44700 nM
- TGI ([30]; read-out: pTGI (converted)): 955 nM
- EC50 [31]: 0.02 µg/mL (≈ 0.0682 µM)
